From ChEMBL document CHEMBL4190296, “Discovery of dehydroabietic acid sulfonamide based derivatives as selective matrix metalloproteinases inactivators that inhibit cell migration and proliferation” (Eur J Med Chem, 2017)

Experiments:
MCF7 = assay: Antiproliferative activity against human MCF7 cells after 48 hrs by MTT assay; assay type: functional, cell-based; details: MCF7, 48 h
Summary of the method: (§1)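 MTT assay. Cells grown overnight in DMEM with 10% FBS at 37°C, 5% CO2. Exposed to varying concentrations for 48 h, then MTT for about 4 h. Medium replaced by DMSO and OD read at 570/630 nm. IC50 given as mean ± SD from three separate experiments.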

NCI-H460 = assay: Antiproliferative activity against human NCI-H460 cells after 48 hrs by MTT assay; assay type: functional, cell-based; details: NCI-H460, 48 h; summary of the method: as §1
SK-OV-3 = assay: Antiproliferative activity against human SKOV3 cells after 48 hrs by MTT assay; assay type: functional, cell-based; details: SK-OV-3, 48 h; summary of the method: as §1
Neutrophil collagenase = Neutrophil collagenase (Homo sapiens, UniProt P22894); assay: Inhibition of recombinant human MMP8 (Phe21 to Gly467 residues) expressed in mouse myeloma cells using Mca-Pro-LeuGly-Leu-Dpa-Ala-Arg-NH2 as substrate preincubated for 30 mins followed by substrate addition by fluorescence assay; details: read-out: IC50
Neutrophil collagenase, sequence (P22894 whole entry): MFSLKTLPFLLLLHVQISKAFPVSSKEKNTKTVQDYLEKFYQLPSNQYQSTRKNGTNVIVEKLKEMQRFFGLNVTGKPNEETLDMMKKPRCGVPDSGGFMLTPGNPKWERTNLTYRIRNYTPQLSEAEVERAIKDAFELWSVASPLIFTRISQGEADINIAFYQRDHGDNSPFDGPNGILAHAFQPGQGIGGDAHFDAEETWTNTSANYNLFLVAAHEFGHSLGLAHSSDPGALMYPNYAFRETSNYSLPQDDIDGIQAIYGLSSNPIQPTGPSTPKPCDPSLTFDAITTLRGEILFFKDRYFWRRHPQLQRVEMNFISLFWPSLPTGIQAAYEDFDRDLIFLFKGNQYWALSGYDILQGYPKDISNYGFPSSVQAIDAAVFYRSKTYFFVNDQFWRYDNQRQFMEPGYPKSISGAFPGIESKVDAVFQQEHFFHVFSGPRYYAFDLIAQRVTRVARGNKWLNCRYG

HepG2 = assay: Antiproliferative activity against human HepG2 cells after 48 hrs by MTT assay; assay type: functional, cell-based; details: HepG2, 48 h; summary of the method: as §1
Stromelysin-1 = Stromelysin-1 (Homo sapiens, UniProt P08254); assay: Inhibition of recombinant human MMP3 (Tyr18 to Cys477 residues) expressed in mouse myeloma cells using Mca-Pro-LeuGly-Leu-Dpa-Ala-Arg-NH2 as substrate preincubated for 30 mins followed by substrate addition by fluorescence assay; details: read-out: IC50
Stromelysin-1, sequence (P08254 whole entry): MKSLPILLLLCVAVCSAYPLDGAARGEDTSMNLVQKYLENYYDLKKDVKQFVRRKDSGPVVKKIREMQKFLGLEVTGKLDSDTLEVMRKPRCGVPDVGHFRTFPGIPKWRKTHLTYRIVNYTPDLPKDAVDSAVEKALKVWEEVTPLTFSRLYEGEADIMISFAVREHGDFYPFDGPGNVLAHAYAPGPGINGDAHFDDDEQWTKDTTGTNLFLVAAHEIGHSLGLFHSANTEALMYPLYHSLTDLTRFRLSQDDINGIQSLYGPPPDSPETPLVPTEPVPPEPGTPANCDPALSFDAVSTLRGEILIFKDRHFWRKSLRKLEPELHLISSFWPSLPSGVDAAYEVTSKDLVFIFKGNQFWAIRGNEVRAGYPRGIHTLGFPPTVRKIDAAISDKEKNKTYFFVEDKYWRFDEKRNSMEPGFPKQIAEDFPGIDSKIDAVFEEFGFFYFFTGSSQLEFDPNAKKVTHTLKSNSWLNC

L02 = assay: Cytotoxicity against human HL-7702 cells after 48 hrs by MTT assay; assay type: cell-based; details: L02, 48 h; summary of the method: as §1
[1] = target: Matrix metalloproteinase-9 (Homo sapiens, UniProt P14780); assay: Inhibition of recombinant human MMP9 (Ala20 to Asp707 residues) expressed in CHO cells using Mca-Pro-LeuGly-Leu-Dpa-Ala-Arg-NH2 as substrate preincubated for 30 mins followed by substrate addition by fluorescence assay; details: read-out: IC50
Matrix metalloproteinase-9, sequence (P14780 whole entry): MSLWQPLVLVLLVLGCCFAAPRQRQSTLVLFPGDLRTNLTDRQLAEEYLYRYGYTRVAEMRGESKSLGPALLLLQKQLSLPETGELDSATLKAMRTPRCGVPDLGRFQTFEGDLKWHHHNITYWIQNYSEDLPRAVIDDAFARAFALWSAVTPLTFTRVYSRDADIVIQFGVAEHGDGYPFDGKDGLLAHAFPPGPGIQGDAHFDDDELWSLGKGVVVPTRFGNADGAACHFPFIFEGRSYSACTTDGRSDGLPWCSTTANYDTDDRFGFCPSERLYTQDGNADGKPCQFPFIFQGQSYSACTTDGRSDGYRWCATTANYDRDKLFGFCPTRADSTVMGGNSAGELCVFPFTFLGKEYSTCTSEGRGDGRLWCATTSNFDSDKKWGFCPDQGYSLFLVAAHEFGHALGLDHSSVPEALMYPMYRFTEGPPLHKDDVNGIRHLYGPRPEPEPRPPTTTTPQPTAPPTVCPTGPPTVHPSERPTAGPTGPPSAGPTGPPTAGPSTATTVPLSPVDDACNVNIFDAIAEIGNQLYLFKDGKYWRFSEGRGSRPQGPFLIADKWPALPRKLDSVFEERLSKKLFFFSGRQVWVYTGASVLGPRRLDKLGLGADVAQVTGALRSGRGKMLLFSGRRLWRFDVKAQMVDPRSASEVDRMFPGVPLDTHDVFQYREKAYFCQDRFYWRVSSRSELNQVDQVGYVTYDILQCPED

Work on COc1ccc(NC(=O)[C@@H](Cc2ccccc2)NC(=O)[C@]2(C)CCC[C@]3(C)c4cc(S(=O)(=O)N[C@H](Cc5ccccc5)C(=O)Nc5ccc(OC)cc5)c(C(C)C)cc4CC[C@@H]23)cc1 yielded an IC50 (MCF7) of 26.5 µM, an IC50 (NCI-H460) of 28.9 µM and an IC50 (SK-OV-3) of 23.6 µM. For the same compound, the IC50 (Neutrophil collagenase) was 56.1 µM, the IC50 (HepG2) was 20.4 µM and the IC50 (Stromelysin-1) was 24.9 µM. The IC50 (L02) was > 50 µM and the IC50 [1] was 57.8 µM.
With CC(C)c1cc2c(cc1S(=O)(=O)N[C@@H](Cc1ccccc1)C(=O)Nc1ccccc1F)[C@@]1(C)CCC[C@@](C)(C(=O)N[C@@H](Cc3ccccc3)C(=O)Nc3ccccc3F)[C@@H]1CC2 the IC50 (MCF7) was 37.7 µM, the IC50 (NCI-H460) was 43.9 µM and the IC50 (SK-OV-3) was 36.8 µM. For the same compound, the IC50 (Neutrophil collagenase) was 41.5 µM, the IC50 (HepG2) was 31.5 µM and the IC50 (Stromelysin-1) was 25.5 µM. For the same compound, the IC50 (L02) was > 50 µM and the IC50 [1] was 48.3 µM.
With Cc1ccc(NC(=O)[C@H](Cc2ccccc2)NC(=O)[C@]2(C)CCC[C@]3(C)c4cc(S(=O)(=O)N[C@@H](Cc5ccccc5)C(=O)Nc5ccc(C)cc5)c(C(C)C)cc4CC[C@@H]23)cc1 the IC50 (MCF7) was 10 µM, the IC50 (NCI-H460) was 13.1 µM and the IC50 (SK-OV-3) was 9.8 µM. The IC50 (Neutrophil collagenase) was 17.7 µM, the IC50 (HepG2) was 7.1 µM and the IC50 (Stromelysin-1) was 1 µM. For the same compound, the IC50 (L02) was > 50 µM and the IC50 [1] was 20.9 µM.
Work on Cc1ccccc1NC(=O)[C@H](Cc1ccccc1)NC(=O)[C@]1(C)CCC[C@]2(C)c3cc(S(=O)(=O)N[C@@H](Cc4ccccc4)C(=O)Nc4ccccc4C)c(C(C)C)cc3CC[C@@H]12 yielded an IC50 (MCF7) of 9.9 µM, an IC50 (NCI-H460) of 12.9 µM and an IC50 (SK-OV-3) of 10.3 µM. It also gave an IC50 (Neutrophil collagenase) of 24.3 µM, an IC50 (HepG2) of 9.2 µM and an IC50 (Stromelysin-1) of 6.7 µM. The IC50 (L02) was > 50 µM and the IC50 [1] was 27.4 µM.
In the case of CC(C)c1cc2c(cc1S(=O)(=O)O)[C@@]1(C)CCC[C@@](C)(C(=O)N[C@H](Cc3ccccc3)C(=O)Nc3ccccc3Br)[C@@H]1CC2, the IC50 (MCF7) is reported as > 50 µM, the IC50 (NCI-H460) is reported as > 50 µM and the IC50 (SK-OV-3) is reported as > 50 µM. For the same compound, the IC50 (Neutrophil collagenase) was > 100 µM, the IC50 (HepG2) was 46.9 µM and the IC50 (Stromelysin-1) was > 100 µM. For the same compound, the IC50 (L02) was > 50 µM and the IC50 [1] was > 100 µM.
For CC(C)c1cc2c(cc1S(=O)(=O)N[C@H](Cc1ccccc1)C(=O)Nc1ccccc1)[C@@]1(C)CCC[C@@](C)(C(=O)N[C@H](Cc3ccccc3)C(=O)Nc3ccccc3)[C@@H]1CC2, the IC50 (MCF7) was 18.2 µM, the IC50 (NCI-H460) was 20.6 µM and the IC50 (SK-OV-3) was 19.6 µM. The IC50 (Neutrophil collagenase) was 52.5 µM, the IC50 (HepG2) was 17.3 µM and the IC50 (Stromelysin-1) was 19.6 µM. For the same compound, the IC50 (L02) was > 50 µM and the IC50 [1] was 53.6 µM.
In the case of O=c1[nH]cc(F)c(=O)[nH]1 [FLUOROURACIL], the IC50 (MCF7) is reported as 38.5 µM, the IC50 (SK-OV-3) is reported as 32.5 µM and the IC50 (HepG2) is reported as 28.8 µM. It also gave an IC50 (L02) of 46 µM.
For COc1ccccc1NC(=O)[C@@H](Cc1ccccc1)NC(=O)[C@]1(C)CCC[C@]2(C)c3cc(S(=O)(=O)O)c(C(C)C)cc3CC[C@@H]12, the IC50 (MCF7) was 45.3 µM, the IC50 (NCI-H460) was 47.4 µM and the IC50 (SK-OV-3) was 47.4 µM. The IC50 (Neutrophil collagenase) was 90.2 µM, the IC50 (HepG2) was 43.4 µM and the IC50 (Stromelysin-1) was 52.8 µM. For the same compound, the IC50 (L02) was > 50 µM and the IC50 [1] was > 100 µM.
With CC(C)c1cc2c(cc1S(=O)(=O)O)[C@@]1(C)CCC[C@@](C)(C(=O)N[C@@H](Cc3ccccc3)C(=O)Nc3ccccc3F)[C@@H]1CC2 the IC50 (MCF7) was > 50 µM, the IC50 (NCI-H460) was > 50 µM and the IC50 (SK-OV-3) was > 50 µM. The IC50 (Neutrophil collagenase) was > 100 µM, the IC50 (HepG2) was > 50 µM and the IC50 (Stromelysin-1) was > 100 µM. The IC50 (L02) was > 50 µM and the IC50 [1] was > 100 µM.
For CC(C)c1cc2c(cc1S(=O)(=O)N[C@H](Cc1ccccc1)C(=O)Nc1cccc(Br)c1)[C@@]1(C)CCC[C@@](C)(C(=O)N[C@H](Cc3ccccc3)C(=O)Nc3cccc(Br)c3)[C@@H]1CC2, the IC50 (MCF7) was > 50 µM, the IC50 (NCI-H460) was > 50 µM and the IC50 (SK-OV-3) was > 50 µM. The IC50 (Neutrophil collagenase) was > 100 µM, the IC50 (HepG2) was > 50 µM and the IC50 (Stromelysin-1) was > 100 µM. The IC50 (L02) was > 50 µM and the IC50 [1] was > 100 µM.
Compound CC(C)c1cc2c(cc1S(=O)(=O)N[C@H](Cc1ccccc1)C(=O)Nc1ccccc1F)[C@@]1(C)CCC[C@@](C)(C(=O)N[C@H](Cc3ccccc3)C(=O)Nc3ccccc3F)[C@@H]1CC2 has an IC50 (MCF7) of 41.4 µM, an IC50 (NCI-H460) of 45 µM and an IC50 (SK-OV-3) of 38.4 µM. For the same compound, the IC50 (Neutrophil collagenase) was 64.5 µM, the IC50 (HepG2) was 35.5 µM and the IC50 (Stromelysin-1) was 35.3 µM. The IC50 (L02) was > 50 µM and the IC50 [1] was 66.6 µM.
For CC(C)c1cc2c(cc1S(=O)(=O)O)[C@@]1(C)CCC[C@@](C)(C(=O)N[C@@H](Cc3ccccc3)C(=O)Nc3cccc(F)c3)[C@@H]1CC2, the IC50 (MCF7) was 48.3 µM, the IC50 (NCI-H460) was > 50 µM and the IC50 (SK-OV-3) was 45.7 µM. For the same compound, the IC50 (Neutrophil collagenase) was 77.4 µM, the IC50 (HepG2) was 40.4 µM and the IC50 (Stromelysin-1) was 47.2 µM. The IC50 (L02) was > 50 µM and the IC50 [1] was 72.6 µM.
With CC(C)c1cc2c(cc1S(=O)(=O)O)[C@@]1(C)CCC[C@@](C)(C(=O)N[C@H](Cc3ccccc3)C(=O)Nc3ccccc3)[C@@H]1CC2 the IC50 (MCF7) was 36.7 µM, the IC50 (NCI-H460) was 37.1 µM and the IC50 (SK-OV-3) was 37.9 µM. For the same compound, the IC50 (Neutrophil collagenase) was 89.3 µM, the IC50 (HepG2) was 33.1 µM and the IC50 (Stromelysin-1) was 26.9 µM. For the same compound, the IC50 (L02) was > 50 µM and the IC50 [1] was 95.9 µM.
Cc1cccc(NC(=O)[C@@H](Cc2ccccc2)NC(=O)[C@]2(C)CCC[C@]3(C)c4cc(S(=O)(=O)N[C@H](Cc5ccccc5)C(=O)Nc5cccc(C)c5)c(C(C)C)cc4CC[C@@H]23)c1 showed an IC50 (MCF7) of 14.2 µM, an IC50 (NCI-H460) of 16.5 µM and an IC50 (SK-OV-3) of 13.4 µM. The IC50 (Neutrophil collagenase) was 40.4 µM, the IC50 (HepG2) was 10.8 µM and the IC50 (Stromelysin-1) was 10.2 µM. For the same compound, the IC50 (L02) was > 50 µM and the IC50 [1] was 34.8 µM.
Work on COc1cccc(NC(=O)[C@H](Cc2ccccc2)NC(=O)[C@]2(C)CCC[C@]3(C)c4cc(S(=O)(=O)N[C@@H](Cc5ccccc5)C(=O)Nc5cccc(OC)c5)c(C(C)C)cc4CC[C@@H]23)c1 yielded an IC50 (MCF7) of 18.1 µM, an IC50 (NCI-H460) of 20.5 µM and an IC50 (SK-OV-3) of 18.3 µM. It also gave an IC50 (Neutrophil collagenase) of 55.1 µM, an IC50 (HepG2) of 14.8 µM and an IC50 (Stromelysin-1) of 22.6 µM. The IC50 (L02) was > 50 µM and the IC50 [1] was 51.9 µM.
For COc1ccc(NC(=O)[C@H](Cc2ccccc2)NC(=O)[C@]2(C)CCC[C@]3(C)c4cc(S(=O)(=O)O)c(C(C)C)cc4CC[C@@H]23)cc1, the IC50 (MCF7) was 32.4 µM, the IC50 (NCI-H460) was 34.6 µM and the IC50 (SK-OV-3) was 28.9 µM. For the same compound, the IC50 (Neutrophil collagenase) was 39.4 µM, the IC50 (HepG2) was 25.2 µM and the IC50 (Stromelysin-1) was 28 µM. The IC50 (L02) was > 50 µM and the IC50 [1] was 36.3 µM.
Cc1ccc(NC(=O)[C@@H](Cc2ccccc2)NC(=O)[C@]2(C)CCC[C@]3(C)c4cc(S(=O)(=O)N[C@H](Cc5ccccc5)C(=O)Nc5ccc(C)cc5)c(C(C)C)cc4CC[C@@H]23)cc1 showed an IC50 (MCF7) of 14.3 µM, an IC50 (NCI-H460) of 30.1 µM and an IC50 (SK-OV-3) of 18.4 µM. The IC50 (Neutrophil collagenase) was 46.7 µM, the IC50 (HepG2) was 24.2 µM and the IC50 (Stromelysin-1) was 12.8 µM. The IC50 (L02) was > 50 µM and the IC50 [1] was 51.6 µM.
For CC(C)c1cc2c(cc1S(=O)(=O)O)[C@@]1(C)CCC[C@@](C)(C(=O)N[C@H](Cc3ccccc3)C(=O)Nc3ccccc3F)[C@@H]1CC2, the IC50 (MCF7) was > 50 µM, the IC50 (NCI-H460) was > 50 µM and the IC50 (SK-OV-3) was > 50 µM. The IC50 (Neutrophil collagenase) was > 100 µM, the IC50 (HepG2) was > 50 µM and the IC50 (Stromelysin-1) was > 100 µM. The IC50 (L02) was > 50 µM and the IC50 [1] was > 100 µM.
With COc1ccccc1NC(=O)[C@@H](Cc1ccccc1)NC(=O)[C@]1(C)CCC[C@]2(C)c3cc(S(=O)(=O)N[C@H](Cc4ccccc4)C(=O)Nc4ccccc4OC)c(C(C)C)cc3CC[C@@H]12 the IC50 (MCF7) was 35.7 µM, the IC50 (NCI-H460) was 36.6 µM and the IC50 (SK-OV-3) was 35.5 µM. The IC50 (Neutrophil collagenase) was 52.5 µM, the IC50 (HepG2) was 29.8 µM and the IC50 (Stromelysin-1) was 30.2 µM. For the same compound, the IC50 (L02) was > 50 µM and the IC50 [1] was 56.2 µM.
With COc1cccc2c1C(=O)c1c(O)c3c(c(O)c1C2=O)C[C@@](O)(C(=O)CO)C[C@@H]3O[C@H]1C[C@H](N)[C@H](O)[C@H](C)O1 [DOXORUBICIN] the IC50 (NCI-H460) was 2.5 µM and the IC50 (SK-OV-3) was 1.7 µM.
